Test results from ChEMBL document CHEMBL1811814, “Synthesis and evaluation of indole, pyrazole, chromone and pyrimidine based conjugates for tumor growth inhibitory activities--development of highly efficacious cytotoxic agents” (Eur J Med Chem, 2010).

Columns and labels:
Assay type in all cases: functional
[1] = system: CAKI-1; experiment: Growth inhibition of human Caki1 cells
[2] = system: CCRF-CEM; experiment: Growth inhibition of human CCRF-CEM cells
[3] = system: UACC-257; experiment: Growth inhibition of human UACC257 cells
[4] = system: 786-0; experiment: Growth inhibition of human 786-0 cells assessed tumor cell growth at 10^-5 M; parameters: scale not given: the % may be the effect or the level left
How it was run: (§1)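 NCI 60-human-tumor-cell-line panel screen. Each compound was tested at a single concentration of 10^-5 M, and percent growth of tumor cells was recorded for each cell line. Growth inhibition was expressed from these percent-growth values.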

[5] = system: OVCAR-8; experiment: Growth inhibition of human OVCAR8 cells
[6] = system: RXF 393; experiment: Growth inhibition of human RXF393 cells
[7] = system: HOP-92; experiment: Growth inhibition of human HOP92 cells
[8] = system: Malme-3M; experiment: Growth inhibition of human MALME-3M cells assessed tumor cell growth at 10^-5 M; parameters: scale not given: the % may be the effect or the level left; how it was run: as §1
[9] = system: HL-60(TB); experiment: Growth inhibition of human HL-60(TB) cells
[10] = system: A549; experiment: Growth inhibition of human A549 cells assessed tumor cell growth at 10^-5 M; parameters: scale not given: the % may be the effect or the level left; how it was run: as §1
[11] = system: T47D; experiment: Growth inhibition of human T47D cells
[12] = system: NCI-H23; experiment: Growth inhibition of human NCI-H23 cells
[13] = system: U-251; experiment: Growth inhibition of human U251 cells assessed tumor cell growth at 10^-5 M; parameters: scale not given: the % may be the effect or the level left
How it was run: (§2)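 Single-dose screen at 10^-5 M across the 60 human tumor cell line panel, run to NCI standards. The value is the percent growth of each cell line in the presence of compound. Compounds active at this dose moved on to five-concentration testing (10^-4 to 10^-8 M).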

[14] = system: DU-145; experiment: Growth inhibition of human DU145 cells
[15] = system: MDA-MB-468; experiment: Growth inhibition of human MDA-MB-468 cells assessed tumor cell growth at 10^-5 M; parameters: scale not given: the % may be the effect or the level left; how it was run: as §1
[16] = system: 786-0; experiment: Growth inhibition of human 786-0 cells
[17] = system: SK-MEL-5; experiment: Growth inhibition of human SK-MEL-5 cells
[18] = system: HL-60(TB); experiment: Growth inhibition of human HL-60(TB) cells assessed tumor cell growth at 10^-5 M; parameters: scale not given: the % may be the effect or the level left
How it was run: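 HL-60(TB), part of the 60-line panel, tested at a single concentration of 10^-5 M. The read-out is percent tumor cell growth relative to untreated growth.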

[19] = system: UACC-257; experiment: Growth inhibition of human UACC257 cells assessed tumor cell growth at 10^-5 M; parameters: scale not given: the % may be the effect or the level left; how it was run: as §2
[20] = Growth inhibition of human RPMI8266 cells
[21] = system: UACC-62; experiment: Growth inhibition of human UACC62 cells
[22] = system: RXF 393; experiment: Growth inhibition of human RXF393 cells assessed tumor cell growth at 10^-5 M; parameters: scale not given: the % may be the effect or the level left; how it was run: as §1
[23] = system: HT-29; experiment: Growth inhibition of human HT-29 cells
[24] = system: NCI-H322M; experiment: Growth inhibition of human NCI-H322M cells
[25] = system: OVCAR-8; experiment: Growth inhibition of human OVCAR8 cells assessed tumor cell growth at 10^-5 M; parameters: scale not given: the % may be the effect or the level left; how it was run: as §1
[26] = system: IGROV-1; experiment: Growth inhibition of human IGROV1 cells assessed tumor cell growth at 10^-5 M; parameters: scale not given: the % may be the effect or the level left; how it was run: as §1
[27] = system: HCT-116; experiment: Growth inhibition of human HCT116 cells assessed tumor cell growth at 10^-5 M; parameters: scale not given: the % may be the effect or the level left; how it was run: as §1
[28] = Growth inhibition of human Hs 578T cells
[29] = system: SK-MEL-5; experiment: Growth inhibition of human SK-MEL-5 cells assessed tumor cell growth at 10^-5 M; parameters: scale not given: the % may be the effect or the level left; how it was run: as §1
[30] = system: U-251; experiment: Growth inhibition of human U251 cells
[31] = system: SW-620; experiment: Growth inhibition of human SW620 cells assessed tumor cell growth at 10^-5 M; parameters: scale not given: the % may be the effect or the level left; how it was run: as §2
[32] = system: MDA-MB-231; experiment: Growth inhibition of human MDA-MB-231 cells
[33] = system: NCI-H322M; experiment: Growth inhibition of human NCI-H322M cells assessed tumor cell growth at 10^-5 M; parameters: scale not given: the % may be the effect or the level left; how it was run: as §1
[34] = system: CAKI-1; experiment: Growth inhibition of human Caki1 cells assessed tumor cell growth at 10^-5 M; parameters: scale not given: the % may be the effect or the level left; how it was run: as §1
[35] = system: PC-3; experiment: Growth inhibition of human PC3 cells assessed tumor cell growth at 10^-5 M; parameters: scale not given: the % may be the effect or the level left; how it was run: as §1
[36] = system: KM12; experiment: Growth inhibition of human KM12 cells
[37] = system: SF-268; experiment: Growth inhibition of human SF268 cells assessed tumor cell growth at 10^-5 M; parameters: scale not given: the % may be the effect or the level left; how it was run: as §1
[38] = system: MDA-MB-435; experiment: Growth inhibition of human MDA-MB-435 cells assessed tumor cell growth at 10^-5 M; parameters: scale not given: the % may be the effect or the level left; how it was run: as §1
[39] = system: BT-549; experiment: Growth inhibition of human BT549 cells assessed tumor cell growth at 10^-5 M; parameters: scale not given: the % may be the effect or the level left; how it was run: as §1
[40] = system: COLO 205; experiment: Growth inhibition of human COLO205 cells
[41] = system: SK-MEL-2; experiment: Growth inhibition of human SK-MEL-2 cells assessed tumor cell growth at 10^-5 M; parameters: scale not given: the % may be the effect or the level left; how it was run: as §1
[42] = system: BT-549; experiment: Growth inhibition of human BT549 cells
[43] = system: SNB-75; experiment: Growth inhibition of human SNB75 cells
[44] = system: SK-MEL-2; experiment: Growth inhibition of human SK-MEL-2 cells
[45] = system: OVCAR-5; experiment: Growth inhibition of human OVCAR5 cells assessed tumor cell growth at 10^-5 M; parameters: scale not given: the % may be the effect or the level left; how it was run: as §1
[46] = system: SF-295; experiment: Growth inhibition of human SF295 cells assessed tumor cell growth at 10^-5 M; parameters: scale not given: the % may be the effect or the level left; how it was run: as §1
[47] = system: ACHN; experiment: Growth inhibition of human ACHN cells
[48] = system: MOLT-4; experiment: Growth inhibition of human MOLT4 cells assessed tumor cell growth at 10^-5 M; parameters: scale not given: the % may be the effect or the level left; how it was run: as §1
[49] = system: LOX IMVI; experiment: Growth inhibition of human LOXIMVI cells assessed tumor cell growth at 10^-5 M; parameters: scale not given: the % may be the effect or the level left; how it was run: as §1
[50] = system: HCC 2998; experiment: Growth inhibition of human HCC2998 cells assessed tumor cell growth at 10^-5 M; parameters: scale not given: the % may be the effect or the level left; how it was run: as §1
[51] = read-out: LC50 (the source's name)

## O=C1/C(=C\c2coc3ccccc3c2=O)c2ccccc2N1c1c(Cl)cccc1Cl
[1]
  GI50: 2.4 µM
[1]; [51]
  CC50: > 100 µM
[2]
  GI50: 2 µM
[2]; [51]
  CC50: > 100 µM
[3]
  GI50: 4.5 µM
[3]; [51]
  CC50: > 100 µM
[4]
  Activity: 27.05%
[5]
  GI50: 5.4 µM
[5]; [51]
  CC50: > 100 µM
[6]
  GI50: 1.8 µM
[6]; [51]
  CC50: 69.1 µM
[7]
  GI50: 4.7 µM
[7]; [51]
  CC50: > 100 µM
[8]
  Activity: 83.75%
[9]
  GI50: 2 µM
[9]; [51]
  CC50: > 100 µM
[10]
  Activity: 26.65%
[11]
  GI50: 3 µM
[11]; [51]
  CC50: > 100 µM
[12]
  GI50: 4.4 µM
[13]
  Activity: 36.04%
[14]
  GI50: 4.6 µM
[14]; [51]
  CC50: > 100 µM
[15]
  Activity: 44.85%
[16]
  GI50: 3 µM
[16]; [51]
  CC50: > 100 µM
[17]
  GI50: 2.4 µM
[17]; [51]
  CC50: > 100 µM
[18]
  Activity: 33.76%
[19]
  Activity: 61.22%
[20]
  GI50: 1.2 µM
[20]; [51]
  CC50: 69.1 µM
[21]
  GI50: 2.1 µM
[21]; [51]
  CC50: > 100 µM
[22]
  Activity: 44.09%
[23]
  GI50: 3 µM
[23]; [51]
  CC50: > 100 µM
[24]
  GI50: 5.8 µM
[24]; [51]
  CC50: > 100 µM
[25]
  Activity: 31.58%
[26]
  Activity: 48.69%
[27]
  Activity: 35.61%
[28]
  GI50: 9.1 µM
[28]; [51]
  CC50: > 100 µM
[29]
  Activity: 20.33%
[30]
  GI50: 1.4 µM
[30]; [51]
  CC50: > 100 µM
[31]
  Activity: 35%
[32]
  GI50: 3.8 µM
[32]; [51]
  CC50: > 100 µM
[33]
  Activity: 73.67%
[34]
  Activity: -7.88%
[35]
  Activity: 31.81%
[36]
  GI50: 3 µM
[36]; [51]
  CC50: > 100 µM
[37]
  Activity: 31.99%
[38]
  Activity: 14.46%
[39]
  Activity: 41.11%
[40]
  GI50: 3.8 µM
[41]
  Activity: 85.69%
[42]
  GI50: 2.8 µM
[42]; [51]
  CC50: > 100 µM
[43]
  GI50: 1.9 µM
[43]; [51]
  CC50: > 100 µM
[44]
  GI50: 2.7 µM
[44]; [51]
  CC50: 61.6 µM
[45]
  Activity: 101.76%
[46]
  Activity: -12.01%
[47]
  GI50: 4.1 µM
[47]; [51]
  CC50: > 100 µM
[48]
  Activity: 19.03%
[49]
  Activity: 37.07%
[50]
  Activity: 53%
